Experimental data reported in ChEMBL document CHEMBL1137089, “Identification of putative agouti-related protein(87-132)-melanocortin-4 receptor interactions by homology molecular modeling and validation using chimeric peptide ligands” (J Med Chem, 2004).
*1 amine or outer side, *2 acyl side, *3 side chain or, on linkers, in order; H or OH if unused. Where a SMILES comes first, the peptide text is derived from it. Bridges are numbered along the chain shown (N, C = ends). [ ]: non-standard residue; d: D form. The star is where a group is joined. X4 = O=C(C(=O)[*:2])[C@H](Cc1ccccc1)N[*:1]; X3 = NN[C@@H](Cc1ccc(O)cc1)C(=O)*; Dap = NC[C@H](N)C(=O)O

Columns and labels:
[1] = target: Melanocyte-stimulating hormone receptor (Mus musculus, UniProt Q01727); assay: Effective concentration against mouse Melanocortin 1 receptor; type: functional
Sequence of Melanocyte-stimulating hormone receptor (Q01727 whole entry): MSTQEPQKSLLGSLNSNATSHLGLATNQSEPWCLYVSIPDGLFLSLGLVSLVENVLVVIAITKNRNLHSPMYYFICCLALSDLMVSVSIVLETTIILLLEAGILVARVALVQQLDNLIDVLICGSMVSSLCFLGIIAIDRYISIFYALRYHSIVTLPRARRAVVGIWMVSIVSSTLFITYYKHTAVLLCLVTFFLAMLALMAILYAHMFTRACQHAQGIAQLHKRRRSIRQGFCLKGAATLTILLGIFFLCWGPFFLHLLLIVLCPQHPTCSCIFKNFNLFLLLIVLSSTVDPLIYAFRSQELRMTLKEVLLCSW
Procedure, shortened: (§1)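 HEK-293 cells stably expressing the mouse melanocortin receptor (G418 selection), transiently transfected with CRE/β-galactosidase reporter. EC50 by nonlinear least-squares fit; SEM from at least three independent experiments.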

[2] = target: Melanocortin receptor 3 (Mus musculus, UniProt P33033); assay: Effective concentration against mouse Melanocortin 3 receptor; type: functional; conditions: for Kb: read-out: pA2 (converted); procedure, shortened: as §1
Sequence of Melanocortin receptor 3 (P33033 whole entry): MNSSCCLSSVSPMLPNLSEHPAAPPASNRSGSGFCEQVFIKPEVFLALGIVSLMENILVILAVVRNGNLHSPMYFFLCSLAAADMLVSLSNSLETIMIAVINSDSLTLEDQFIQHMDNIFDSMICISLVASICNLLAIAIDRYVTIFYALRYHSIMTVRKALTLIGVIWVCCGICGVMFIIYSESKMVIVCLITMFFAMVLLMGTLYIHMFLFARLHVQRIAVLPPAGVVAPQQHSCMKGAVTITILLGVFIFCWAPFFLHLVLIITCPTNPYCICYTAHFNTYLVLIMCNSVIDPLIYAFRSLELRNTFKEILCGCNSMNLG

[3] = target: T1, Melanocortin receptor 4 (Mus musculus, UniProt P56450); assay: Inhibitory concentration towards melanocortin MC4 receptor by displacing radioligand [125I]-hAGRP(87-132)
T1 sequence (P56450 whole entry): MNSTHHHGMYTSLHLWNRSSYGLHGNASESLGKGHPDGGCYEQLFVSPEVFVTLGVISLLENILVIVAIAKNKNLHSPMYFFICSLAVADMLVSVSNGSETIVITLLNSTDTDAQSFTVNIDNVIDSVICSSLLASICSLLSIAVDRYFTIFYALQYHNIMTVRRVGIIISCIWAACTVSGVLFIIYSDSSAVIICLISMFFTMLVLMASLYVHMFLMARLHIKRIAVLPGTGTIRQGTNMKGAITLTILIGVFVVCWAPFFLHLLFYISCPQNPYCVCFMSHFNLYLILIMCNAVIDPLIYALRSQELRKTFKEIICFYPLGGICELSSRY

[4] = target: T1, Melanocortin receptor 4; assay: Inhibitory concentration towards melanocortin MC4 receptor by displacing radioligand [125I]NDP-MSH
Procedure, shortened: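 Whole HEK-293 cells stably expressing the mouse MC4 receptor, plated at 0.3 × 10⁶ cells/well the day before. Cells washed, lysed in NaOH/Triton X-100, and counted by γ-counter. IC50 by nonlinear least-squares fit; duplicate wells, at least two independent experiments, mean ± SD.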

[5] = target: T1, Melanocortin receptor 4; assay: Effective concentration against mouse melanocortin MC4 receptor; type: functional; procedure, shortened: as §1
[6] = target: Melanocortin receptor 5 (Mus musculus, UniProt P41149); assay: Effective concentration against mouse Melanocortin 5 receptor; type: functional; procedure, shortened: as §1
Sequence of Melanocortin receptor 5 (P41149 whole entry): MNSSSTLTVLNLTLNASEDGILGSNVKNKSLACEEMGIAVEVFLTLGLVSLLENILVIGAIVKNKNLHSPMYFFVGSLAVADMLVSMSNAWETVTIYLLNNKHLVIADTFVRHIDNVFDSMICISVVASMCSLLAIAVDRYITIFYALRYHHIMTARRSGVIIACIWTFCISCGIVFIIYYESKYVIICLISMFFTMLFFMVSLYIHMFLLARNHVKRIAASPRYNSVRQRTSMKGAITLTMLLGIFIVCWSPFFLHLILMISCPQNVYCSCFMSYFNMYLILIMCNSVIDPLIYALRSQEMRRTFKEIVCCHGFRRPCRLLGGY

SMILES	EC50 [1] [µM]	Kb [2] [µM]	IC50 [3] [µM]	IC50 [4] [µM]	EC50 [2] [µM]	EC50 [5] [µM]	EC50 [6] [µM]
CSCC[C@@H]1NC(=O)[C@H](C)NC(=O)[C@H]([C@@H](C)O)NC(=O)CNC(=O)[C@H](CC(C)C)NC(=O)[C@H](CCCCN)NC(=O)[C@H](CCCN=C(N)N)NC(=O)[C@@H]2CSSSSC[C@@H]3NC(=O)[C@@H]4CCCN4C(=O)[C@H](C(C)C)NC(=O)[C@H](CCC(N)=O)NC(=O)[C@H](CCC(N)=O)NC(=O)CNC(=O)[C@H](CC(C)C)NC(=O)[C@@H]4CSSSSC[C@H](NC(=O)[C@H]([C@@H](C)O)NC(=O)[C@H](C)NC(=O)[C@H](CSSSSC[C@@H](C(=O)N[C@@H](CO)C(=O)N[C@@H](CCCN=C(N)N)C(=O)N[C@H](C(=O)O)[C@@H](C)O)NC(=O)[C@@H]5CCCN5C(=O)[C@H](CC(N)=O)NC1=O)NC(=O)[C@@H]1CCCN1C(=O)[C@H](CC(=O)O)NC(=O)[C@H](CSSSSC[C@H](N)C(=O)N[C@@H](C(C)C)C(=O)N[C@@H](CCCN=C(N)N)C(=O)N[C@@H](CC(C)C)C(=O)N[C@@H](Cc1c[nH]cn1)C(=O)N[C@@H](CCC(=O)O)C(=O)N[C@@H](CO)C(=O)N4)NC3=O)C(=O)N[C@@H](Cc1ccc(O)cc1)C(=O)N[C@H]1CSSSSC[C@H](NC(=O)[C@H](Cc3ccccc3)NC(=O)[C@H](C)NC(=O)[C@H](CC(N)=O)NC(=O)[C@H](Cc3ccccc3)NC(=O)[C@H](Cc3ccccc3)NC(=O)[C@H](CCCN=C(N)N)NC1=O)C(=O)N[C@@H](Cc1ccc(O)cc1)C(=O)N2	> 100	0.00126	0.00548	–	–	–	–
C[C@@H]1NC(=O)[C@H](CC(N)=O)NC(=O)[C@H](Cc2ccccc2)NC(=O)[C@H](Cc2ccccc2)NC(=O)[C@H](CCCNC(=N)N)NC(=O)[C@@H](NC(=O)[C@@H](N)Cc2ccc(O)cc2)CC(=O)NC[C@@H](C(=O)N[C@@H](Cc2ccc(O)cc2)C(N)=O)NC(=O)[C@H](Cc2ccccc2)NC1=O	–	–	3.2	4.8	–	–	–
CNC(=O)C[C@@H]1NC(=O)[C@H](C)NC(=O)[C@H](C)NC(=O)[C@H](C)NC(=O)[C@@H](NC(=O)[C@H](Cc2ccc(O)cc2)NN)CC(=O)NC[C@@H](C(=O)N[C@@H](Cc2ccc(O)cc2)C(N)=O)NC(=O)C(=O)[C@H](Cc2ccccc2)NC(=O)[C@H](C)NC1=O (X3-DAAAD(NHMe)A[X4][Dap]Y-NH2; lactam 1-8)	–	–	–	–	> 100	–	–
C[C@@H]1NC(=O)[C@H](CC(N)=O)NC(=O)[C@@H](Cc2ccccc2)NC(=O)[C@H](CCCNC(=N)N)NC(=O)[C@H](Cc2c[nH]c3ccccc23)NC(=O)[C@@H](NC(=O)[C@@H](N)Cc2ccc(O)cc2)CC(=O)NC[C@@H](C(=O)N[C@@H](Cc2ccc(O)cc2)C(N)=O)NC(=O)[C@H](Cc2ccccc2)NC1=O (H-YDWR[dF]NAF[Dap]Y-NH2; lactam 2-9)	6.12	–	> 10	–	–	15.9	2.22
C[C@@H]1NC(=O)[C@H](CC(N)=O)NC(=O)[C@H](Cc2c[nH]c3ccccc23)NC(=O)[C@H](CCCNC(=N)N)NC(=O)[C@H](Cc2ccccc2)NC(=O)[C@@H](NC(=O)[C@@H](N)Cc2ccc(O)cc2)CC(=O)NC[C@@H](C(=O)N[C@@H](Cc2ccc(O)cc2)C(N)=O)NC(=O)[C@H](Cc2ccccc2)NC1=O (H-YDFRWNAF[Dap]Y-NH2; lactam 2-9)	19.7	–	4.1	9.2	–	13.4	3.9
C[C@@H]1NC(=O)[C@@H](CC(N)=O)NC(=O)[C@H](Cc2ccccc2)NC(=O)[C@@H](Cc2ccccc2)NC(=O)[C@H](CCCN=C(N)N)NC(=O)[C@@H](NC(=O)[C@@H](N)Cc2ccc(O)cc2)CC(=O)NC[C@@H](C(=O)N[C@@H](Cc2ccc(O)cc2)C(=O)O)NC(=O)[C@@H](Cc2ccccc2)NC1=O	–	2	–	–	–	–	–
C[C@@H]1NC(=O)[C@H](CC(N)=O)NC(=O)[C@H](Cc2ccccc2)NC(=O)[C@H](Cc2ccccc2)NC(=O)[C@H](CCCNC(=N)N)NC(=O)[C@H](Cc2c[nH]cn2)NC(=O)[C@@H](NC(=O)[C@@H](N)Cc2ccc(O)cc2)CC(=O)NC[C@@H](C(=O)N[C@@H](Cc2ccc(O)cc2)C(N)=O)NC(=O)[C@H](Cc2ccccc2)NC1=O (H-YDHRFFNAF[Dap]Y-NH2; lactam 2-10)	13.3	–	–	–	–	> 100	> 100
C[C@@H]1NC(=O)[C@H](CC(N)=O)NC(=O)[C@H](Cc2c[nH]c3ccccc23)NC(=O)[C@H](CCCNC(=N)N)NC(=O)[C@@H](Cc2ccccc2)NC(=O)[C@@H](NC(=O)[C@@H](N)Cc2ccc(O)cc2)CC(=O)NC[C@@H](C(=O)N[C@@H](Cc2ccc(O)cc2)C(N)=O)NC(=O)[C@H](Cc2ccccc2)NC1=O (H-YD[dF]RWNAF[Dap]Y-NH2; lactam 2-9)	–	–	3.1	6.8	–	–	–
C[C@@H]1NC(=O)[C@H](CC(N)=O)NC(=O)[C@H](Cc2ccccc2)NC(=O)[C@H](CCCNC(=N)N)NC(=O)[C@H](Cc2c[nH]c3ccccc23)NC(=O)[C@@H](NC(=O)[C@@H](N)Cc2ccc(O)cc2)CC(=O)NC[C@@H](C(=O)N[C@@H](Cc2ccc(O)cc2)C(N)=O)NC(=O)[C@H](Cc2ccccc2)NC1=O (H-YDWRFNAF[Dap]Y-NH2; lactam 2-9)	–	–	7.3	10.3	–	–	–
